Laboratory results reported in ChEMBL document CHEMBL1148900, “Isolation and characterization of five new tetrasaccharide glycosides from the roots of Ipomoea stans and their cytotoxic activity” (2004).
≈ marks a conversion by molar mass, not a printed value. Calls of active or inactive are those of the source. The calls are words filed in the database; no cut-off is given here.

Tests used:
Format in all cases: functional
OVCAR-5 = assay: Cytotoxicity against human OVCAR5 cells after 72 hrs; conditions: OVCAR-5, 72 h, read-out: ED50 (the source's name)
In short: (§1)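 Cells kept in RPMI with 10% FBS at 37 °C, 5% CO₂, 100% humidity. Log-phase cells were exposed in triplicate to 0.5–100 μg/mL of compound for 72 h at 37 °C. Cell concentration was measured by protein analysis. ED₅₀ (dose inhibiting 50% of control growth) was read from a semilog plot of concentration (μg/mL) against percent viable cells.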

HCT-15 = assay: Cytotoxicity against human HCT15 cells after 72 hrs; conditions: for EC50: HCT-15, 72 h, read-out: ED50 (the source's name); in short: as §1
UISO-SQC1 = assay: (§2) Cytotoxicity against human UISO-SQC1 cells after 72 hrs; in short: as §1
[1] = as §2; conditions: UISO-SQC1, 72 h, read-out: ED50 (the source's name); in short: as §1

Structure (SMILES) | EC50 (OVCAR-5) [µg/mL] | Activity (HCT-15) | Activity (UISO-SQC1) | EC50 (HCT-15) [µg/mL] | EC50 [1] [µg/mL]
CCCCC[C@H]1CCCCCCCCCC(=O)O[C@@H]2[C@@H](O[C@@H]3O[C@H](C)[C@@H](OC(=O)C(C)C)[C@H](O)[C@H]3O)[C@H](C)O[C@@H](O[C@H]3[C@H](O[C@H]4[C@H](O1)O[C@H](C)[C@@H](O)[C@@H]4O)O[C@H](CO)[C@@H](O)[C@@H]3O)[C@@H]2OC(=O)C(C)CC (some centres not stated) [STANSIN 4] | 5.5 (≈ 5.45 µM) | inactive | inactive |  | 
CCCCC[C@H]1CCCCCCCCCC(=O)O[C@@H]2[C@@H](O[C@@H]3O[C@H](C)[C@@H](OC(=O)C(C)C(C)O)[C@H](O)[C@H]3O)[C@H](C)O[C@@H](O[C@H]3[C@H](O[C@H]4[C@H](O1)O[C@H](C)[C@@H](O)[C@@H]4O)O[C@H](COC(=O)C(C)C(C)O)[C@@H](O)[C@@H]3O)[C@@H]2OC(=O)C(C)CC (some centres not stated) [STANSIN 3] | > 25 |  |  | > 24 | 
CCCCC[C@H]1CCCCCCCCCC(=O)O[C@@H]2[C@@H](O[C@@H]3O[C@H](C)[C@@H](OC(=O)C(C)CC)[C@H](O)[C@H]3O)[C@H](C)O[C@@H](O[C@H]3[C@H](O[C@H]4[C@H](O1)O[C@H](C)[C@@H](O)[C@@H]4O)O[C@H](CO)[C@@H](O)[C@@H]3O)[C@@H]2OC(=O)C(C)CC (some centres not stated) [STANSIN 5] | 1.5 (≈ 1.47 µM) |  |  | 24 (≈ 23.5 µM) | 4 (≈ 3.91 µM)
CCCCC[C@H]1CCCCCCCCCC(=O)O[C@@H]2[C@@H](O[C@@H]3O[C@H](C)[C@@H](OC(=O)C(C)C(C)O)[C@H](O)[C@H]3O)[C@H](C)O[C@@H](O[C@H]3[C@H](O[C@H]4[C@H](O1)O[C@H](C)[C@@H](O)[C@@H]4O)O[C@H](COC(=O)C(C)C(C)O)[C@@H](O)[C@@H]3O)[C@@H]2OC(=O)C(C)C (some centres not stated) [STANSIN 1] | > 25 |  |  | > 24 | 
CCCCC[C@H]1CCCCCCCCCC(=O)O[C@@H]2[C@@H](O[C@@H]3O[C@H](C)[C@@H](OC(=O)C(C)C(C)O)[C@H](O)[C@H]3O)[C@H](C)O[C@@H](O[C@H]3[C@H](O[C@H]4[C@H](O1)O[C@H](C)[C@@H](O)[C@@H]4O)O[C@H](COC(=O)C(C)C(C)O)[C@@H](O)[C@@H]3O)[C@@H]2OC(=O)CC(C)C (some centres not stated) [STANSIN 2] | > 25 |  |  | > 24 | 
